According to PubChem BioAssay AID573 (SRMLSC, 2007):
Out of some 65,000 compounds screened, about 1,400 (2.2%) were called active. The sample holds actives, similar compounds and a random draw of the others, so the mix is not that of the screen.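 Rule for the calls: active = growth inhibition at or above a cutoff equal to the mean over every tested compound plus 3 SD (cut at about 60% in these data); inactive = the rest.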

Assay: growth inhibitors of E. coli tolC mutant, primary screen, strain BW25113 ΔtolC::kan, 384-well (AID 573);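 note: growth measured after 20 h incubation at 37 °C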
Conditions: OD615, hits give high values, screened at 10 µM (by protocol)
How it was run: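 signal = optical density read at 615 nm | test system = E. coli ΔtolC::kan strain BW25113 | timing = 20 h compound exposure of bacteria at 37 °C | buffer or medium = LB medium plus 50 µg/mL kanamycin | compound dosing = 10 µM final, single dose | evaluation = % inhibition of E. coli growth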

Structure (SMILES)	growth inhibition
c1ccc(Nc2nc(-c3ccncc3)cs2)nc1	-16.7% (inactive)
c1ccc(CSc2nnc(-c3ccco3)n2Cc2ccccc2)cc1	100% (active)
COc1ccc2c3c(c(=O)oc2c1OCC(=O)C(C)(C)C)CCCC3	10.7% (inactive)
CCOC(=O)c1cc2sccc2n1Cc1ccc(C#N)cc1	62.5% (active)
O=C(Nc1ccc2c(c1)OCO2)C1CC(c2c(F)cccc2Cl)=NO1 (configuration not stated)	18% (inactive)
CCCOC(=O)c1cc2ccccc2oc1=O	-13.8% (inactive)
CCc1nnc(NS(=O)(=O)c2ccc(NS(=O)(=O)c3ccccc3)cc2)s1	19% (inactive)
Cc1cnc(NC(=O)CSc2nnc(-c3ccccc3)n2Cc2ccccc2)s1	1% (inactive)
O=C1CCCC2=C1C(c1cccs1)n1nc(SCc3ccccc3)nc1N2 (configuration not stated)	87.2% (active)
COc1ccc(CCN2C(=O)c3[nH]nc(-c4ccccc4O)c3C2c2ccc(C)cc2)cc1OC (configuration not stated)	64.4% (active)
CCN1CCN(C(=O)CN(C)S(=O)(=O)c2ccc(OC)cc2)CC1	8.07% (inactive)
O=C(CSc1nnc(-c2ccccc2)o1)N1CCOCC1	-8.06% (inactive)
CC1CCCN(Cc2nc3c(c(=O)n(C)c(=O)n3C)n2CC(=O)c2ccccc2)C1 (configuration not stated)	13.4% (inactive)
CC(C)Cc1cc(C(=O)Nc2cc(Br)ccc2O)no1	80.4% (active)
CCCCCCn1c(CN2CCCCC2)nc2c1c(=O)n(C)c(=O)n2C	-3.32% (inactive)
CC(=O)c1cnc(Nc2nc(C)c3cc(C)ccc3n2)nc1C	-6.16% (inactive)
CCCOC(=O)C1=C(C)NC2=C(C(=O)C(C(=O)OC)C(C)C2)C1c1ccc(N(C)C)cc1 (configuration not stated)	16% (inactive)
Cc1ccc(S(=O)(=O)N2CCC(C(=O)N[C@@H](C)C(=O)NCCc3ccccc3)CC2)cc1	-5.94% (inactive)
CC1CCCC(C)N1C(=O)CN1CCN(c2nc(-c3ccc(F)cc3)cs2)CC1 (configuration not stated)	100% (active)
COc1ccc2c(c1)CCc1c(C(=O)N3CCCC3)noc1-2	-0.81% (inactive)
C=CCSc1nc2c(c(=O)[nH]1)C(C(C)C)C(C#N)=C(N)O2 (configuration not stated)	0.15% (inactive)
CCOC(=O)c1sc(NC(=S)n2cc(C)cn2)c(C(=O)OCC)c1C	23.8% (inactive)
COc1ccc(OC)c(CNC(=O)C2CCCN(c3nc4ccccc4o3)C2)c1 (configuration not stated)	1.68% (inactive)
COc1cccc(Nc2nnc(SCC(=O)N3CC(C)OC(C)C3)s2)c1 (configuration not stated)	8.6% (inactive)
COc1ccc(N2CC(C)Cn3c2nc2c3c(=O)n(Cc3ccccc3F)c(=O)n2C)c(OC)c1 (configuration not stated)	13.4% (inactive)

Structure (SMILES)	growth inhibition
O=C(Nc1ccccc1)N(Cc1cccnc1)Cc1ccco1	-11.4% (inactive)
O=C(CSc1nnc(-c2ccco2)n1Cc1ccccc1)NC(=O)NCc1ccco1	12.2% (inactive)
CC1(C)Cc2ccccc2-c2nc(CN3CCOCC3)[nH]c(=O)c21	5.57% (inactive)
CC(C)C(=O)N1c2ccccc2NC2=C(C(=O)CCC2)C1c1ccc(N(C)C)cc1 (configuration not stated)	-4.93% (inactive)
CCN(CC(=O)NC(C)C)C(=O)CCNC(=O)c1ccc(Cl)cc1	-4.01% (inactive)
c1csc(-c2nc(-c3ccncc3)no2)c1	1.08% (inactive)
CS(=O)(=O)N(Cc1nc2sc3c(c2c(=O)[nH]1)CCCC3)C1CCCCC1	83.8% (active)
Cc1nc2c(c(=O)n1Cc1ccco1)c1nc3ccccc3nc1n2Cc1ccccc1	14.7% (inactive)
CCOC(=O)N1CCN(S(=O)(=O)c2ccc(C(=O)Nc3ccc(F)cc3F)cc2)CC1	-4.51% (inactive)
CC(C)C(=O)N1CCN(c2nc(-c3ccccc3)c3c(c2C#N)CC(C)(C)OC3)CC1	4.78% (inactive)
Nc1cc(=O)nc(SCc2ccccc2)n1Cc1ccco1	7.07% (inactive)
C=CCOc1nc2c(c(=O)n(C)c(=O)n2C)n1Cc1ccc(Cl)cc1Cl	12.2% (inactive)
COCCNc1nc(-n2nc(C)cc2C)nc2sc3c(c12)CCCC3	94.3% (active)
CN(C)[C@@H]1C(=O)C(C(N)=O)=C(O)[C@@]2(O)C(=O)C3=C(O)c4c(O)ccc(Cl)c4[C@@H](O)[C@H]3C[C@@H]12	100% (active)
CCCc1nnc(NC(=O)CN2C(=O)c3ccccc3S2(=O)=O)s1	-16.8% (inactive)
C=C(C)COc1ccc(-c2n[nH]c(C)c2-c2ccccc2)c(O)c1	95.4% (active)
Cc1noc(C)c1S(=O)(=O)N(CC(=O)NCc1ccc(Cl)cc1)c1ccc2c(c1)OCO2	-5.56% (inactive)
O.O.O.O=S(=O)([O-])OC[C@H]1O[C@@H](O[C@]2(COS(=O)(=O)[O-])O[C@H](OS(=O)(=O)[O-])[C@@H](OS(=O)(=O)[O-])[C@@H]2OS(=O)(=O)[O-])[C@H](OS(=O)(=O)[O-])[C@@H](OS(=O)(=O)[O-])[C@@H]1OS(=O)(=O)[O-].[Al]	-6.62% (inactive)
NC(=O)c1ccccc1NC(=O)c1ccccc1F	-2.79% (inactive)
CC(C)c1nc(N2CCOCC2)c(C#N)c2c1COC(C)(C)C2	8.03% (inactive)
COc1ccc(OC)c2c(N)c(C#N)c(C(F)(F)C(F)(F)F)nc12	2.98% (inactive)
N#Cc1nc(Cc2cccc3ccccc23)oc1NCc1ccc2c(c1)OCO2	57.4% (inactive)
Cc1cc(NS(=O)(=O)c2ccccc2)no1	-26.8% (inactive)
CCc1nnc(NC(=O)c2ccc(S(=O)(=O)NC3CCCCC3)cc2)s1	18.5% (inactive)
CCCCCn1c(SCCC(C)C)nc2c1c(=O)[nH]c(=O)n2C	64.3% (active)

Structure (SMILES)	growth inhibition
CC(C)(CSc1nncn1/N=C/c1ccco1)NS(=O)(=O)c1ccc(Cl)cc1	15.6% (inactive)
CC(C)CCNC(=O)CCNS(=O)(=O)c1ccc(Cl)cc1	7.04% (inactive)
Cc1ccc(SCCN2C(=O)NC(C)(C)C2=O)cc1	13.1% (inactive)
COCc1cc(C)nc(SCC(=O)Nc2cccc(C)c2)c1C#N	-0.31% (inactive)
COCCNC(=O)c1ccccc1-c1nc(-c2ccccc2Cl)no1	1.03% (inactive)
CCOc1ccc(Nc2oc(Cc3ccccc3)nc2C#N)cc1	31.9% (inactive)
CCCc1cc(=O)n2[nH]c(SCc3ccccc3)nc2n1	11.2% (inactive)
Oc1c(C(c2ccccn2)N2CCOCC2)ccc2cccnc12 (configuration not stated)	29.8% (inactive)
N#Cc1nc(-c2ccc(OCc3ccccc3)cc2)oc1NCCCN1CCOCC1	96.3% (active)
CCCSc1nc2c(c(=O)[nH]c(=O)n2C)n1CCc1ccccc1	5.24% (inactive)
O=C(CCCN1C(=O)CSc2ncccc21)N1CCN(c2cccc(C(F)(F)F)c2)CC1	17.9% (inactive)
C=CCn1c(SCc2nnc(-c3ccccc3)o2)nnc1C(O)c1ccccc1 (configuration not stated)	0.17% (inactive)
COc1ccc(-c2nnc(SC(=O)N3c4ccccc4Sc4ccccc43)o2)cc1	0.32% (inactive)
COc1ccc(OC)c(S(=O)(=O)N(C)CC(=O)N2CCN(c3ccccc3)CC2)c1	8.54% (inactive)
CCOC(=O)C1CCN(C(=O)c2oc3ccc(S(=O)(=O)N4CCCCCC4)cc3c2C)CC1	77.3% (active)
O=C1CCCN1CCCNc1ncnc2c1[nH]c1ccccc12	-26.6% (inactive)
N#Cc1c(N)n(CCOC(=O)c2ccc(Cl)cc2)c2nc3ccccc3nc12	5% (inactive)
CCOC(=O)c1c(C)[nH]c(C)c1C(=O)CSc1nc(N)cc(N)n1	-1.68% (inactive)
COC(=O)c1cc(C(=O)CSc2nc(C)cc(C)n2)ccc1O	68% (active)
CCOCCc1c(O)nc(SCC(=O)NCc2ccco2)[nH]c1=O	-0.82% (inactive)
CCOc1ccccc1NC(=O)Nc1cc(OC)ccc1OC	-9.62% (inactive)
CCOc1cc(C)c(Cl)cc1S(=O)(=O)n1nnc2ccccc21	63.4% (active)
CCOC(=O)C1Cn2c(nc3c(c2=O)C(C)(CC)Cc2ccccc2-3)S1 (configuration not stated)	67.9% (active)
CC1=CC(C)(C)N(C(=O)CSc2nnc(-c3ccccc3)o2)c2ccc(C)cc21	65.4% (active)
Cc1cccc(NC(=O)COc2ccc(Br)cc2C)n1	8.04% (inactive)

Structure (SMILES)	growth inhibition
CC(C(=O)N1CCOCC1)N1c2cccc3cccc(c23)S1(=O)=O (configuration not stated)	-2.26% (inactive)
COc1cccc(N(CC(=O)NC2CCCC2)C(=O)Cn2nnc(-c3ccc(C)cc3)n2)c1	-7.48% (inactive)
CC(=O)c1c(C)n([O-])c2ccccc2[n+]1=O	97.5% (active)
COc1ccc(C(C(O)C(=O)c2c[nH]c3ccccc23)N2CCN(c3ccccc3)CC2)cc1 (configuration not stated)	72.1% (active)
CCOC(=O)c1cc2cc(-c3c(C(=O)OCC)oc4cc(O)cc(O)c4c3=O)ccc2o1	87.4% (active)
Cn1c(=O)c2c(nc(Br)n2CCSc2nc3ccccc3o2)n(C)c1=O	4.61% (inactive)
O/N=C1\CC2(Cc3nonc31)OCCO2	-23.4% (inactive)
FC(F)(F)COc1nc(N2CCCCC2)nc(N2CCNCC2)n1	10.5% (inactive)
C[C@H](NC(=O)OC(C)(C)C)c1nnc(SCC(=O)Nc2ccc(Br)cc2)o1	15.3% (inactive)
COc1ccccc1N1CCN(C(=O)c2cc(-c3ccc(Cl)c(Cl)c3)on2)CC1	-3.17% (inactive)
O=C(Nc1nnc(-c2ccc(Cl)cc2)o1)c1ccccc1Br	100% (active)
CCOc1ccc(CC(=O)Nc2ccc(S(=O)(=O)Nc3cc(C)on3)cc2)cc1OCC	4.16% (inactive)
CNC(=O)Nc1cc(C(C)(C)C)no1	-22.1% (inactive)
COC(=O)COc1ccc(S(=O)(=O)Nc2ccc(NC(C)=O)cc2)cc1	-1.6% (inactive)
CC1(c2ccccc2Cl)NC(=O)N(CC(=O)NC(=O)NCc2ccco2)C1=O (configuration not stated)	-3.76% (inactive)
COc1ccccc1N1CCN(C(=O)c2cc3c(-c4ccc(Cl)cc4)nn(C)c3s2)CC1	14.7% (inactive)
Cc1ccc(OCc2nc(C#N)c(N3CCCC3)o2)cc1	5.67% (inactive)
COc1ccc(N2C(=O)CC(N3CCC(C(N)=O)CC3)C2=O)cc1 (configuration not stated)	-10.9% (inactive)
COc1cccc(NC(=O)CN(C)S(=O)(=O)c2ccc(C)cc2)c1	13.3% (inactive)
O=C(CN1CCN(c2nc(-c3ccccc3)cs2)CC1)NCc1ccc2c(c1)OCO2	50% (inactive)
COc1ccc(OC)c2sc(NC(=O)C3COc4ccccc4O3)nc12 (configuration not stated)	70.5% (active)
CCCCc1nc2c(=O)[nH]c3ccccc3c2o1	-2.92% (inactive)
